Reference: article PMC4912417 (Nature chemical biology, 2016)

Test system: larval zebrafish
Assay: Battery of 10 behavioral assays in larval zebrafish
Format: in vivo, zebrafish (Danio rerio)
Conditions: for Haloperidol-like phenotype (zebrafish motor activity heat maps): Fig. 3b, three wells per drug
Procedure, shortened: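 7 d.p.f. Ekkwill larvae, 8–10 per well in E3, held 1 h at 25 °C, then given compound (<1% DMSO; DMSO-treated control wells) for 1 h at room temperature. Ten-assay battery of red/blue/violet light and 60/70 dB sound, IR-lit video; MI by frame differencing over 10,500 time points. Seven 2-fold concentrations, 12 wells each, triplicate days; magnitude = 5th-percentile-subtracted MI averaged over time.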

Compound	Haloperidol-like phenotype (zebrafish motor activity heat maps)	other results
CN1c2ccccc2C(NCCCCCCC(=O)O)c2ccc(Cl)cc2S1(=O)=O (stereo not drawn) [Tianeptine]		Effect on behavioral profile (phenotypic distance from control animals) (reference set, seven concentrations): failed to show an effect
CSc1ccc2c(c1)N(CCC1CCCCN1C)c1ccccc1S2 (stereo not drawn) [thioridazine]	cause haloperidol-like phenotypes	
O=C(CCCN1CCC(O)(c2ccc(Cl)cc2)CC1)c1ccc(F)cc1 [Haloperidol]		MI magnitude (5 μM, 48 wells vs DMSO): increased MI magnitude at many points in the time series; Shape and average magnitude of the behavioral profile (lower concentrations (2.5–10 μM)): changed the shape of the behavioral profile without reducing its average magnitude; Motor activity (very high concentrations (20–80 μM)): reduced motor activity
O=C(CCCN1CC=C(n2c(=O)[nH]c3ccccc32)CC1)c1ccc(F)cc1 [DROPERIDOL]	cause haloperidol-like phenotypes	
CN1CCN(CCCN2c3ccccc3Sc3ccc(Cl)cc32)CC1 [prochlorperazine]	cause haloperidol-like phenotypes	
c1ccc2c(c1)Nc1ccccc1S2 [phenothiazine]	cause haloperidol-like phenotypes	
O=C(CCCN1CCC(O)(c2ccc(Br)cc2)CC1)c1ccc(F)cc1 [BROMPERIDOL]	cause haloperidol-like phenotypes	
